Laboratory results reported in ChEMBL document CHEMBL1145010, “Stereoselective synthesis of beta-lactams with polyaromatic imines: entry to new and novel anticancer agents” (2003).

Tests used:
[1] = (§1) In Vitro cytotoxicity against human cancer cell line, BRO; assay type: functional, Cancer cell lines
Method in brief: (§2)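 MTT cytotoxicity assay across a panel of nine human cancer cell lines, run in the institutional Pharmacology and Analytic Core Laboratory by a previously described protocol. Cisplatin and a diamide were included as reference controls. Activity above 20 μM/mL was regarded as not significant.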

HL-60 = test: In Vitro cytotoxicity against human cancer cell line, HL-60; assay type: functional; method in brief: as §2
HT-29 = test: In Vitro cytotoxicity against human cancer cell line, HT-29; assay type: functional; method in brief: as §2
K562 = test: In Vitro cytotoxicity against human cancer cell line, K-562; assay type: functional; method in brief: as §2
[2] = (§3) In Vitro cytotoxicity against human cancer cell line, MDA-213; assay type: functional, Cancer cell lines; method in brief: as §2
MCF7 = test: In Vitro cytotoxicity against human cancer cell line, MCF-7; assay type: functional; method in brief: as §2
OVCAR = test: In Vitro cytotoxicity against human cancer cell line, OVCAR; assay type: functional; method in brief: as §2
PC-3 = test: In Vitro cytotoxicity against human cancer cell line, PC-3; assay type: functional; method in brief: as §2
[3] = (§4) In Vitro cytotoxicity against human cancer cell line, SKOV; assay type: functional, Cancer cell lines; method in brief: as §2
Cancer cell lines [4] = test: as §1; assay type: functional; method in brief: as §2
Cancer cell lines [5] = test: as §3; assay type: functional; method in brief: as §2
Cancer cell lines [6] = test: as §4; assay type: functional; method in brief: as §2

Compound	Cytotoxicity [1]	Cytotoxicity (HL-60)	Cytotoxicity (HT-29)	Cytotoxicity (K562)	Cytotoxicity [2]	Cytotoxicity (MCF7)	Cytotoxicity (OVCAR)	Cytotoxicity (PC-3)	Cytotoxicity [3]	Cytotoxicity (Cancer cell lines [4])	Cytotoxicity (Cancer cell lines [5])	Cytotoxicity (Cancer cell lines [6])
CN1CCN(C(=O)CCC(=O)Nc2cc3c4ccccc4ccc3c3ccccc23)CC1	33.64 µM	9.41 µM	16.7 µM	12.7 µM	12.23 µM	40 µM	18.11 µM	27.29 µM	11.05 µM			
CC(=O)OC1C(=O)N(c2cc3ccccc3c3ccccc23)[C@H]1c1ccccc1 (stereo not given in full)	10.48 µM	5.21 µM	10.49 µM	4 µM	12.49 µM	10.09 µM	18 µM	9.3 µM	18 µM			
O=C1C(Oc2ccccc2)[C@H](c2ccccc2)N1c1cc2c3ccccc3ccc2c2ccccc12 (stereo not given in full)	>20 µM	>20 µM	>20 µM	>20 µM	>20 µM	>20 µM	>20 µM	>20 µM	>20 µM			
CC(=O)OC1C(=O)N(c2ccccc2)C1c1cc2c3ccccc3ccc2c2ccccc12 (stereo not given)	>20 µM	>20 µM	>20 µM	>20 µM	>20 µM	>20 µM	>20 µM	>20 µM	>20 µM			
CC(=O)OC1C(=O)N(c2cccc3cc4c(cc23)Cc2cc3ccccc3cc2-4)[C@H]1c1ccccc1 (stereo not given in full)	>20 µM	>20 µM	>20 µM	>20 µM	>20 µM	>20 µM	>20 µM	>20 µM	>20 µM			
CC(=O)OC1C(=O)N(c2cc3c4ccccc4ccc3c3ccccc23)[C@H]1c1ccccc1 (stereo not given in full)	10.84 µM	3.64 µM	5.66 µM	4.33 µM	11.98 µM	9.81 µM	4.17 µM	16.32 µM	6.88 µM			
CC(=O)OC1C(=O)N(c2ccc3ccc4cccc5ccc2c3c45)[C@H]1c1ccccc1 (stereo not given in full)	>20 µM	>20 µM	>20 µM	>20 µM	>20 µM	>20 µM	>20 µM	>20 µM	>20 µM			
CC(=O)OC1C(=O)N(c2cccc3ccccc23)[C@@H]1c1ccccc1 (stereo not given in full)	>20 µM	>20 µM	>20 µM	>20 µM	>20 µM	>20 µM	>20 µM	>20 µM	>20 µM			
O=C1C(Oc2ccccc2)[C@H](c2ccccc2)N1c1cc2ccccc2c2ccccc12 (stereo not given in full)	>20 µM	>20 µM	>20 µM	>20 µM	>20 µM	>20 µM	>20 µM	>20 µM	>20 µM			
CC(=O)OC1C(=O)N(c2cccc3cc4ccccc4cc23)[C@@H]1c1ccccc1 (stereo not given in full)	>20 µM	>20 µM	>20 µM	>20 µM	>20 µM	>20 µM	>20 µM	>20 µM	>20 µM			
CC(=O)OC1C(=O)N(c2cc3c4ccccc4ccc3c3ccccc23)[C@H]1c1ccccn1 (stereo not given in full)	11 µM	2.5 µM	15.9 µM	2.5 µM	14.46 µM	14.93 µM			9 µM			
CISPLATIN		1.66 µM	17 µM	2.33 µM		10.1 µM	3.99 µM	4.66 µM		7.66 µM	12.3 µM	5.99 µM
O=C1c2ccccc2C(=O)N1C1C(=O)N(c2cc3c4ccccc4ccc3c3ccccc23)[C@H]1c1ccccc1 (stereo not given in full)	>20 µM	>20 µM	>20 µM	>20 µM	>20 µM	>20 µM	>20 µM	>20 µM	>20 µM			
